Only some compounds are listed: those with a hit (about 1.8% of all), similar ones and a draw of the others.
TRAIL sens C8 – sensitizes caspase-8 expressing cells to TRAIL; inhibition (viability loss, TRAIL sensitization), % at 10 µM; AID 624354; actives 1% (n = 360,000); NB7+C8 cells + TRAIL, ATPlite viability luminescence;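 active means compounds causing at least 50% loss of cell viability in the single-dose screen, relative to plate controls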
STAT3 blocker – reduces IL-6 driven STAT3 reporter signal; actives 0.89% (n = 190,000); U3A cells, IL-6 STAT3-luciferase reporter, luminescence; host cell line lacks STAT1; inhibition, % at 5.5 µM;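 active means inhibition above the mean inhibition across all screened compounds plus 3 SD, cut at about 44% in these data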
STAT1 blocker – reduces IFN-gamma driven STAT1 reporter signal; AID 920; NIH 3T3 STAT1-luciferase reporter, luminescence; inhibition, % at 5.5 µM; actives 0.35% (n = 200,000);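 active means inhibition above a set limit, the mean inhibition across all tested compounds plus 3 SD, cut at about 34% in these data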
PPC-1+TRAIL kill – PPC-1 cancer cell killing with TRAIL present; PPC-1 cells + TRAIL, ATPLite viability luminescence; cell killing (% activity), % at 4 µM or 5 µM; actives 0.41% (n = 220,000);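 active means cell killing above 50% in the first pass at 4 µM, then a duplicate retest at 5 µM averaging 50% or more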
STAT3 activator – STAT3 signaling activation. U3A cells, IL-6 STAT3-luciferase reporter, luminescence; 100% = signal with IL-6 EC80 alone. actives 0.91% (n = 190,000). activation (% of control), % at 5.6 µM;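 active means activation above the screen-wide mean of compound activation plus 3 SD, cut at about 130% in these data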
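Test system: Human STAT1-deficient U3A cells with stable STAT3-luciferase reporter | Also added: Interleukin-6, 33 ng/mL | Timing: Compound pre-incubation 1 h before IL-6, then 6 h stimulation at 37 °C | Technique: Luciferase reporter luminescence | Read-out: Percent of IL-6-only median luminescence | Benchmarks: IL-6-only wells as 100% reference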
PPC-1 tox – PPC-1 cell cytotoxicity | cytotoxicity, % at 5 µM | shares compounds with PPC-1+TRAIL kill | actives 50% (n = 1,200) | PPC-1 viability, ATPlite luminescence, overnight;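 active means reconfirmed compounds whose average cytotoxicity reaches 50% or more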
A number is an active result.

O=C(O)CC/C(=C\c1ccccc1[N+](=O)[O-])c1nc2ccccc2s1 was read as TRAIL sens C8 inactive, STAT3 blocker inactive, STAT1 blocker inactive, PPC-1+TRAIL kill inactive and STAT3 activator inactive.
C(=N\Nc1nc2ccccc2[nH]1)/c1ccccn1 was read as TRAIL sens C8 91, STAT3 blocker 111, STAT1 blocker 93, PPC-1+TRAIL kill 79, STAT3 activator inactive and PPC-1 tox 80.
Screening COc1ccccc1CCC(=O)N1CCC(n2nccc2NC(=O)C2CCOC2)CC1 (stereo not given) returned TRAIL sens C8 inactive.
`CCC(C)[C@H]1CNC(=O)C(=O)N1CCCCC1CCCCC1` (stereo not given in full) gave TRAIL sens C8 inactive.
CCN1CCN(C(=O)/C=C/c2ccc(C(C)C)cc2)CC1 was read as TRAIL sens C8 inactive.
`C/C(=N\NC(=O)c1n[nH]c2c1CCC2)c1ccco1` gave TRAIL sens C8 64, PPC-1+TRAIL kill inactive and PPC-1 tox inactive.
`Cc1ccc(-c2c(C)sc(=NC(=O)c3ccco3)n2C)cc1` gave TRAIL sens C8 65, STAT3 blocker inactive, STAT1 blocker inactive, PPC-1+TRAIL kill inactive, STAT3 activator inactive and PPC-1 tox inactive.
`C=CCNC(=O)/C(=C/c1cccc([N+](=O)[O-])c1)NC(=O)c1ccccc1` gave TRAIL sens C8 inactive, STAT3 blocker inactive, STAT1 blocker inactive, PPC-1+TRAIL kill inactive, STAT3 activator inactive and PPC-1 tox inactive.
`O=C1C(Nc2ccc(O)cc2)=C/C(=N/S(=O)(=O)c2cccs2)c2ccccc21` gave TRAIL sens C8 96, STAT3 blocker 86, STAT1 blocker 90, PPC-1+TRAIL kill 73, STAT3 activator inactive and PPC-1 tox 74.
Screening Cc1cccc(C(=O)O/N=C(\N)c2ccc(Cl)cc2)c1 returned TRAIL sens C8 inactive.
`O=C(CSc1nnc(-c2ccc(Br)cc2)o1)Nc1cccc2ccccc12` gave TRAIL sens C8 inactive, STAT3 blocker inactive, STAT1 blocker inactive, PPC-1+TRAIL kill inactive and STAT3 activator inactive.
For O=C(C1Cc2ccccc2CN1S(=O)(=O)c1ccc(F)cc1)N1CCCCC1 (stereo not given) the results were TRAIL sens C8 inactive, STAT3 blocker inactive, STAT1 blocker inactive, PPC-1+TRAIL kill inactive, STAT3 activator inactive and PPC-1 tox inactive.
For Cc1cc(Nc2ccccc2)n(-c2ccc(C(=O)O)cc2)n1 the results were TRAIL sens C8 inactive, STAT3 blocker inactive, STAT1 blocker inactive, PPC-1+TRAIL kill inactive and STAT3 activator inactive.
Clc1ccccc1/C=C/c1nc(-c2ccccn2)no1 was read as TRAIL sens C8 69, PPC-1+TRAIL kill 71 and PPC-1 tox 67.
For CCOc1ccc(S(=O)(=O)N2CCN(C(=O)Cc3n[nH]c(=O)c4ccccc34)CC2)cc1 the results were TRAIL sens C8 inactive.
For COc1cc(C(=O)N2CCN(C(=O)c3ccco3)CC2)c([N+](=O)[O-])cc1OC the results were TRAIL sens C8 inactive, STAT3 blocker inactive, STAT1 blocker inactive, PPC-1+TRAIL kill inactive and STAT3 activator inactive.
Screening O=C1c2ccccc2-c2nc3ccccc3cc21 returned TRAIL sens C8 inactive.
OCCCn1c(-c2ccccc2)csc1=Nc1ccccc1 was read as TRAIL sens C8 inactive, STAT3 blocker inactive, STAT1 blocker inactive, PPC-1+TRAIL kill inactive and STAT3 activator inactive.
For N=c1c2c(n(Cc3ccc(F)cc3)c3c1CCC3)CCCC2 the results were TRAIL sens C8 inactive, STAT3 blocker inactive, STAT1 blocker inactive, PPC-1+TRAIL kill inactive and STAT3 activator inactive.
O=C(/C=C/Nc1cccc(F)c1)c1ccco1 was read as TRAIL sens C8 inactive, STAT3 blocker inactive, STAT1 blocker inactive, PPC-1+TRAIL kill inactive and STAT3 activator inactive.
CC(C)Cc1nnc(NC(=O)c2ccc(S(=O)(=O)N3CCCC3)cc2)s1 was read as TRAIL sens C8 inactive.
Screening O=C(NCc1ccccc1Cl)C1CCN(S(=O)(=O)c2cccs2)CC1 returned TRAIL sens C8 inactive.
`CC(C)(C(=O)Nc1nccs1)c1ccccc1` gave TRAIL sens C8 inactive, STAT3 blocker inactive, STAT1 blocker inactive, PPC-1+TRAIL kill inactive and STAT3 activator inactive.
`O=C(/C=C/Nc1ccc(Br)cc1F)c1ccco1` gave TRAIL sens C8 91, STAT3 blocker 96, STAT1 blocker 81, PPC-1+TRAIL kill 89, STAT3 activator inactive and PPC-1 tox 89.
Screening C(=N\Nc1nc2ccccc2[nH]1)/c1ccc2ncccc2c1 returned TRAIL sens C8 81, PPC-1+TRAIL kill 70 and PPC-1 tox 72.
Screening COc1ccc(C(=O)Nc2ccc3c(c2)nc2n3CCSC2)cc1 returned TRAIL sens C8 inactive, STAT3 blocker inactive, STAT1 blocker inactive, PPC-1+TRAIL kill inactive and STAT3 activator inactive.
For Cn1c(/C=C/c2ccccc2)nc2ccccc21 the results were TRAIL sens C8 83, STAT3 blocker 89, STAT1 blocker 75, PPC-1+TRAIL kill 80, STAT3 activator inactive and PPC-1 tox 82.
For CN(C)c1ccc(-c2nc3ccccc3c(=O)[nH]2)cc1 the results were TRAIL sens C8 93, PPC-1+TRAIL kill 88 and PPC-1 tox 88.
Screening CC1CCN(C(=O)c2[nH]cnc2C(=O)Nc2ccccc2)CC1 returned TRAIL sens C8 inactive.
For Cc1cc(=O)n2nc(N3CCCC3C(=O)Nc3cccc(Cl)c3C)sc2n1 (stereo not given) the results were TRAIL sens C8 inactive.
`Cc1ccc(NC(=O)CSc2nnc(C3CC3)n2N)cc1S(=O)(=O)N1CCOCC1` gave TRAIL sens C8 inactive, STAT3 blocker inactive, STAT1 blocker inactive, PPC-1+TRAIL kill inactive and STAT3 activator inactive.
Screening CC(=O)Nc1ccc(S(=O)(=O)O)c(OC(C)=O)c1 returned TRAIL sens C8 inactive.
COc1ccc(CN2CCC(N(CCc3ccccc3)Cc3ccccc3)CC2)c(OC)c1 was read as TRAIL sens C8 inactive, STAT3 blocker inactive, STAT1 blocker inactive, PPC-1+TRAIL kill inactive and STAT3 activator inactive.
CC(=O)c1sc2c(c1OC(=O)c1ccc(Cl)cc1)c(=O)n(-c1ccccc1)c(=S)n2-c1ccccc1 was read as TRAIL sens C8 inactive.
CCOC(=O)c1c(NC(=O)c2noc(C)c2[N+](=O)[O-])sc(C(C)=O)c1C was read as TRAIL sens C8 inactive, STAT3 blocker inactive, STAT1 blocker inactive, PPC-1+TRAIL kill inactive, STAT3 activator inactive and PPC-1 tox inactive.
